Results collected from several papers.
Lines come from different studies, so protocols differ.
Read-out: metabolic stability
Species: rat

O=C1CCC(N2Cc3c(ccc4c3OCC43CCN(Cc4ccccc4)CC3)C2=O)C(=O)N1 (centres unmarked)  scaled CLint (liver microsomes; 1 µM): 22 mL/min/kg
Cc1[nH]c(C)c(S(=O)(=O)Nc2ccc(S(=O)(=O)F)c(Cl)c2)c1C(=O)N1CCC(F)(F)C1  microsomal CLint (liver microsomes): 63.7 µL/min/mg
C[C@]12CC[C@H]3[C@@H](CCC4=CC(=O)CC[C@@]43C)[C@@H]1CC[C@@H]2O  scaled CLint (liver microsomes; 1 µM, pH 7.4): 2500 mL/min/kg
NCCOCC(=O)N1CCCC(C(=O)NCc2nc(-c3ccc(-c4ccc(F)cc4)cc3)cs2)C1 (centres unmarked)  scaled CLint (liver microsomes): < 7 mL/min/kg
O=c1[nH]c2ccccc2n1C1CCN(CCCC(c2ccc(F)cc2)c2ccc(F)cc2)CC1  microsomal CLint (liver microsomes; 100 ng/mL): 8.7 µL/min/mg
C[C@]12CC[C@H]3[C@@H](CCC4=CC(=O)CC[C@@]43C)[C@@H]1CC[C@@H]2O  microsomal CLint (liver microsomes): 893 µL/min/mg
Cc1[nH]c(C)c(S(=O)(=O)Nc2ccc(S(F)(F)(F)(F)F)cc2)c1C(=O)N1CCC(F)(F)C1  microsomal CLint (liver microsomes): 39 µL/min/mg
CC(C)CC(=O)OC[C@H]1O[C@@](C#N)(c2ccc3c(N)ncnn23)[C@H](O)[C@@H]1O  hepatocyte CLint (hepatocytes; 5 µM): > 318 µL/min/10⁶ cells
